Results gathered from unrelated publications.
Target: cAMP-dependent protein kinase catalytic subunit beta (PRKACB, Homo sapiens, UniProt P22694)

The remaining binding of `O=C(O)[C@@H]1[C@@H](Cn2nnc3ccccc3c2=O)CC[C@H]1C(=O)c1ccc(OCCC2CCOCC2)cc1` is reported as 100% (cell-free assay; competition with immobilised ligand; 1 µM).
For `Cc1cnn2ncc(-c3ccnc(N(C)C)n3)c2c1`, the remaining binding was 96% (binding; competition with immobilised ligand; 1 µM).
With `CCN1CCN(Cc2ccc(C(=O)Nc3ccc(C)c(Oc4ccc5c(c4)CC(=O)N5)c3)cc2C(F)(F)F)CC1` the remaining binding was 80% (binding; competition with immobilised ligand; 1 µM).
With `COc1ccc2c(O[C@@H]3C[C@H]4C(=O)N[C@]5(C(=O)O)CC5/C=C\CCCCC[C@H](NC(=O)OC5CCCC5)C(=O)N4C3)cc(-c3csc(NC(=O)C(C)C)n3)nc2c1C` (stereo partly drawn) the remaining binding was 100% (cell-free assay; competition with immobilised ligand; 1 µM).
For `C[C@@H](c1ccc(-n2cnc3c(N)ncnc32)cc1)N1CCc2nn(C)c(Cc3ccccc3)c2C1=O`, the remaining binding was 100% (binding; competition with immobilised ligand; 0.1 µM).
`C[C@@H]1CCN(c2nccc(-c3cnn4ncccc34)n2)C1` has a remaining binding of 72% (binding; competition with immobilised ligand; 1 µM).
The remaining binding of `CCCCN(CCCC)C(=O)CN1C[C@@H](c2cc(OC)c3c(c2)OCO3)[C@H](C(=O)O)[C@H]1CC(C)(C)CCC` is reported as 100% (cell-free assay; competition with immobilised ligand; 1 µM).
`CN(C)c1nccc(-c2cnc3ncccn23)n1` gave a remaining binding of 82% (binding; competition with immobilised ligand; 1 µM).
With `O=C(NCCCN1CCOCC1)c1ccc(Nc2nccc(-c3cc4ccccc4s3)n2)cc1` the remaining binding was 100% (binding; competition with immobilised ligand; 1 µM).
`CN(C)c1nccc(-c2cnn3ncccc23)n1` gave a remaining binding of 76% (binding; competition with immobilised ligand; 1 µM).
With `c1cncc(-c2cccc(Nc3nccc(NC4CCCCC4)n3)c2)c1` the remaining binding was 56% (binding; competition with immobilised ligand; 10 µM).
For `Cc1cnc(Nc2ccc(C(=O)N3CCC(N4CCCC4)CC3)cc2)nc1-c1cc2ccccc2s1`, the remaining binding was 85% (binding; competition with immobilised ligand; 1 µM).
The remaining binding of `C=CC(=O)N1CCC(C(=O)NCC(=O)N2CCN(c3nc(-c4cnc(N)nc4C(F)F)nc(N4CCOCC4)n3)CC2)CC1` is reported as 90% (binding; competition with immobilised ligand; 1 µM).
With `CNC(=O)[C@@H]1CC[C@@H](n2c(-c3ccc4cnccc4c3)nc3ccc(C(=O)NCc4cccc(C(N)=O)c4)cc32)C1` the remaining binding was 100% (binding; competition with immobilised ligand; 1 µM).
`O=C(Nc1c[nH]nc1C(=O)NC1CCNCC1)c1cc(F)cc(F)c1` gave a remaining binding of 100% (binding; competition with immobilised ligand; 1 µM).
`Cc1nc(Cc2cccc(C(F)(F)F)c2)sc1-c1ccc(C(N)=O)nc1` has a remaining binding of 92% (cell-free assay; competition with immobilised ligand; 1 µM).
For `COc1cnc(Nc2cccc(S(N)(=O)=O)c2)nc1N1CCN(c2ccccc2)C(=O)C1`, the remaining binding was 99% (binding; competition with immobilised ligand; 1 µM).
`CN(C)CC#Cc1ccc(OCCCc2sc(N3CCc4cccc(C(=O)Nc5nc6ccccc6s5)c4C3)nc2C(=O)O)c(F)c1` has a remaining binding of 100% (cell-free assay; competition with immobilised ligand; 1 µM).
The remaining binding of `O=C(c1ccc(Nc2nccc(-c3cc4ccccc4s3)n2)cc1)N1CCC(N2CCCC2)CC1` is reported as 100% (binding; competition with immobilised ligand; 1 µM).
`CN(c1nccc(-c2cnn3ncccc23)n1)C1CC1` has a remaining binding of 99% (binding; 1 µM).
With `CS(=O)(=O)N1CCCC(NC(=O)[C@H](CCC2CCCCC2)NC(=O)c2ccc(CNc3ncnc4c3nnn4-c3ccccc3)cc2)C1` (stereo partly drawn) the remaining binding was 92% (cell-free assay; competition with immobilised ligand; 0.1 µM).
